{"source": "ChEMBL document CHEMBL3259739", "about": "“Synthesis and structure-activity relationship of trisubstituted thiazoles as Cdc7 kinase inhibitors” (Eur J Med Chem, 2014)", "key": {"[1]": {"target": "CDC7/DBF4 (Cell division cycle 7-related protein kinase/Activator of S phase kinase) (Homo sapiens, UniProt O00311)", "sequence (Q9UBU7 whole entry, the tested form may be a part)": "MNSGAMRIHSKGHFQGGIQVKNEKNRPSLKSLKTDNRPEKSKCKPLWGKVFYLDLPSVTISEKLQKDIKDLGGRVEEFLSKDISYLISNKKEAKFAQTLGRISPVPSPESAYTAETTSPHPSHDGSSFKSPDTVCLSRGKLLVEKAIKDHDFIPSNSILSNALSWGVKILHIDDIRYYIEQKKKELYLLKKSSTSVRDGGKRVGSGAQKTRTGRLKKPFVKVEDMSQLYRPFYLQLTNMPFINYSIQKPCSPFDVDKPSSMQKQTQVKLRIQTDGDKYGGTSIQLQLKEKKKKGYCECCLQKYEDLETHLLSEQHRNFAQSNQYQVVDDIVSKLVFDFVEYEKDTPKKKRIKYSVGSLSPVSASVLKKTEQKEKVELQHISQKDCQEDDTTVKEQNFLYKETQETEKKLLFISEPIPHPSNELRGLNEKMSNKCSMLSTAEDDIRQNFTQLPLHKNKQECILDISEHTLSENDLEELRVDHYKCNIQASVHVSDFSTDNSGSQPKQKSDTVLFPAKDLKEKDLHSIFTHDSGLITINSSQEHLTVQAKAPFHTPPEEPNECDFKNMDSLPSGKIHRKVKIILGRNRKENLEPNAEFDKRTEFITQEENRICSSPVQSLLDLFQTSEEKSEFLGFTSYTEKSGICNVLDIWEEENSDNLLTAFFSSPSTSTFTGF", "sequence (O00311 whole entry, the tested form may be a part)": "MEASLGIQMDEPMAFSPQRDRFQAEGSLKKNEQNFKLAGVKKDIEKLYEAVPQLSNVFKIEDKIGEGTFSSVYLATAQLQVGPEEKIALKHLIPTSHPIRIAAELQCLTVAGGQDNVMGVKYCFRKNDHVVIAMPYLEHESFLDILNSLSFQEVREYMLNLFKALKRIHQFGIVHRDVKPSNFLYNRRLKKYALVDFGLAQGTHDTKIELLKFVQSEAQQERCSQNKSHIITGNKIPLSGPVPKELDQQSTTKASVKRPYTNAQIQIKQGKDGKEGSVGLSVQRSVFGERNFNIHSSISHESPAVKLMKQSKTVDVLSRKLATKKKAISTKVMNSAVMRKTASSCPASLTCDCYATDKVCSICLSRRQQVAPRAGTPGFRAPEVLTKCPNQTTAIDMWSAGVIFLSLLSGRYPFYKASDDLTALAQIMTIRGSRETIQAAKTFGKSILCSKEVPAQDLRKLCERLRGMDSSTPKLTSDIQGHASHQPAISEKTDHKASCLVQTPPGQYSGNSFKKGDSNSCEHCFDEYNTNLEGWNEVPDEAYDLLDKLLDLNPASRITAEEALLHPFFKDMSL", "assay": "Inhibition of Cdc7/Dbf4 (unknown origin) using 0.012 uM of ATP as substrate by AlphaScreen assay", "type": "protein-complex assay", "in_short": "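AlphaScreen with 6 nM Cdc7/Dbf4 and 10 nM biotinylated His/avitag MCM2 (aa1-467) substrate. Phospho-Ser53 MCM2 detected with antibody-bound Protein A acceptor and streptavidin donor beads. Rates fitted by Michaelis–Menten and double-reciprocal plots.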"}, "[2]": {"assay": "Cmax in Sprague-Dawley rat at 5 mg/kg, po", "type": "ADME, organism-based", "parameters": "dose 5 mg/kg, route oral", "details": "in vivo"}, "Mus musculus": {"system": "Mus musculus", "assay": "Inhibition of Cdc7/Dbf4 in NCR nude mouse xenografted with human HCT116 cells assessed as reduction of phosphorylated MCM2 level in tumor at 150 mg/kg, iv after 1 hr", "type": "functional", "details": "HCT-116, 1 h", "in_short": "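Female athymic NCR/nu mice, 4–6 weeks old, bearing subcutaneous HCT-116 xenografts (5 × 10^6 cells in Matrigel) grown to about 250 mm3. Single iv dose formulated in 20% HPbCD, 1% HPMC, 1% PluronicF68, pH7 at 10 mg/ml; three mice per group. Tumors were homogenized in Tris lysis buffer with protease and phosphatase inhibitors. MSD capture with total MCM2 antibody, then phospho-Ser53 or total MCM2 detection by chemiluminescence; inhibition taken from the phospho/total ratio.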"}}, "note": "pIC50: −log10 of the molar value.", "data": [{"smiles": "NC(=O)c1sc(-c2ccnc(N)n2)nc1-c1ccc(Cl)cc1Cl", "values": [{"measurement": "pIC50", "setting": "[1]", "value": 7.77}, {"measurement": "Cmax", "setting": "[2]", "value": 13, "unit": "ng/mL"}, {"measurement": "inhibition in vivo at 150 mg/kg", "setting": "Mus musculus", "value": 30, "unit": "%"}]}]}
